# Measurements: ChEMBL document CHEMBL4118063, “Design, synthesis and evaluation of aromatic heterocyclic derivatives as potent antifungal agents” (Eur J Med Chem, 2017)
# Legend:
# Candida albicans [1] = assay: Antifungal activity against Candida albicans CPCC 400523 by broth microdilution method; type: functional
# Outline: (§1)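 Serial twofold-style dilution in growth medium per NCCLS broth microdilution guidelines. Compounds dissolved in DMSO before dilution. Fluconazole and itraconazole served as positive controls. MIC was read as the lowest concentration that prevents visible fungal growth.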
# Cryptococcus neoformans = assay: Antifungal activity against Cryptococcus neoformans cgmcc 2.3161 by broth microdilution method; type: functional; outline: as §1
# Candida albicans [2] = assay: Antifungal activity against Candida albicans ATCC SC5314 by broth microdilution method; type: functional; outline: as §1
# Aspergillus fumigatus = assay: Antifungal activity against Aspergillus fumigatus GIM 3.524 by broth microdilution method; type: functional; outline: as §1
# Candida tropicalis = assay: Antifungal activity against Candida tropicalis cgmcc 2.3739 by broth microdilution method; type: functional; outline: as §1
# [3] = molecular target: T1, Lanosterol 14-alpha demethylase (Candida albicans (strain SC5314 / ATCC MYA-2876) (Yeast), UniProt P10613); assay: Inhibition of CYP51 in Candida albicans ATCC SC5314 assessed as eburicol content at 0.5 ug/ml by GS-MS analysis relative to total sterols (reference value: 0.4%); design: scale not given: the % may be the effect or the level left; conditions: at 0.5 µg/mL
# [4] = molecular target: T1, Lanosterol 14-alpha demethylase; assay: Inhibition of CYP51 in Candida albicans ATCC SC5314 assessed as eburicol content at 0.125 ug/ml by GS-MS analysis relative to total sterols (reference value: 0.4%); design: scale not given: the % may be the effect or the level left
# [5] = molecular target: T1, Lanosterol 14-alpha demethylase; assay: Inhibition of CYP51 in Candida albicans ATCC SC5314 assessed as decrease in ergosterol content by GS-MS analysis
# [6] = molecular target: T1, Lanosterol 14-alpha demethylase; assay: Inhibition of CYP51 in Candida albicans ATCC SC5314 assessed as obtusifoliol content at 0.03125 ug/ml by GS-MS analysis relative to total sterols (reference value: 0.6%); design: scale not given: the % may be the effect or the level left
# Candida albicans [7] = assay: Antifungal activity against fluconazole-resistant Candida albicans strain 103 by broth microdilution method; type: functional
# Outline: (§2)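 Broth serial dilution in 96-well plates per NCCLS guidelines; compounds dissolved in DMSO and serially diluted into growth medium; MIC taken as lowest concentration inhibiting visible fungal growth. Fluconazole-resistant clinical C. albicans isolates 100 and 103; fluconazole and itraconazole as positive controls.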
# [8] = molecular target: T1, Lanosterol 14-alpha demethylase; assay: Inhibition of CYP51 in Candida albicans ATCC SC5314 assessed as ergosterol content at 0.5 ug/ml by GS-MS analysis relative to total sterols (reference value: 98.7%); design: scale not given: the % may be the effect or the level left; conditions: at 0.5 µg/mL
# [9] = molecular target: T1, Lanosterol 14-alpha demethylase; assay: Inhibition of CYP51 in Candida albicans ATCC SC5314 assessed as obtusifoliol content at 0.5 ug/ml by GS-MS analysis relative to total sterols (reference value: 0.6%); design: scale not given: the % may be the effect or the level left; conditions: at 0.5 µg/mL
# [10] = molecular target: T1, Lanosterol 14-alpha demethylase; assay: Inhibition of CYP51 in Candida albicans ATCC SC5314 assessed as increase in lanosterol content by GS-MS analysis
# Candida albicans [11] = assay: Antifungal activity against fluconazole-resistant Candida albicans strain 100 by broth microdilution method; type: functional; outline: as §2
# [12] = molecular target: T1, Lanosterol 14-alpha demethylase; assay: Inhibition of CYP51 in Candida albicans ATCC SC5314 assessed as lanosterol content at 0.5 ug/ml by GS-MS analysis relative to total sterols; design: scale not given: the % may be the effect or the level left; conditions: at 0.5 µg/mL
# [13] = Metabolic stability in human plasma assessed as parent compound remaining at 120 mins; type: ADME, cell-free; conditions: read-out: Stability
# [14] = molecular target: T1, Lanosterol 14-alpha demethylase; assay: Inhibition of CYP51 in Candida albicans ATCC SC5314 assessed as increase in eburicol content by GS-MS analysis
# [15] = molecular target: T1, Lanosterol 14-alpha demethylase; assay: Inhibition of CYP51 in Candida albicans ATCC SC5314 assessed as ergosterol content at 8 ug/ml by GS-MS analysis relative to total sterols (reference value: 98.7%); design: scale not given: the % may be the effect or the level left; conditions: at 8 µg/mL
# [16] = molecular target: T1, Lanosterol 14-alpha demethylase; assay: Inhibition of CYP51 in Candida albicans ATCC SC5314 assessed as eburicol content at 8 ug/ml by GS-MS analysis relative to total sterols (reference value: 0.4%); design: scale not given: the % may be the effect or the level left; conditions: at 8 µg/mL
# [17] = molecular target: T1, Lanosterol 14-alpha demethylase; assay: Inhibition of CYP51 in Candida albicans ATCC SC5314 assessed as lanosterol content at 2 ug/ml by GS-MS analysis relative to total sterols; design: scale not given: the % may be the effect or the level left; conditions: at 2 µg/mL
# [18] = molecular target: T1, Lanosterol 14-alpha demethylase; assay: Inhibition of CYP51 in Candida albicans ATCC SC5314 assessed as eburicol content at 2 ug/ml by GS-MS analysis relative to total sterols (reference value: 0.4%); design: scale not given: the % may be the effect or the level left; conditions: at 2 µg/mL
# [19] = molecular target: T1, Lanosterol 14-alpha demethylase; assay: Inhibition of CYP51 in Candida albicans ATCC SC5314 assessed as obtusifoliol content at 2 ug/ml by GS-MS analysis relative to total sterols (reference value: 0.6%); design: scale not given: the % may be the effect or the level left; conditions: at 2 µg/mL
# [20] = molecular target: T1, Lanosterol 14-alpha demethylase; assay: Inhibition of CYP51 in Candida albicans ATCC SC5314 assessed as obtusifoliol content at 0.125 ug/ml by GS-MS analysis relative to total sterols (reference value: 0.6%); design: scale not given: the % may be the effect or the level left
# [21] = molecular target: T1, Lanosterol 14-alpha demethylase; assay: Inhibition of CYP51 in Candida albicans ATCC SC5314 assessed as lanosterol content at 0.125 ug/ml by GS-MS analysis relative to total sterols; design: scale not given: the % may be the effect or the level left
# [22] = molecular target: T1, Lanosterol 14-alpha demethylase; assay: Inhibition of CYP51 in Candida albicans ATCC SC5314 assessed as ergosterol content at 0.125 ug/ml by GS-MS analysis relative to total sterols (reference value: 98.7%); design: scale not given: the % may be the effect or the level left
# [23] = molecular target: T1, Lanosterol 14-alpha demethylase; assay: Inhibition of CYP51 in Candida albicans ATCC SC5314 assessed as obtusifoliol content at 8 ug/ml by GS-MS analysis relative to total sterols (reference value: 0.6%); design: scale not given: the % may be the effect or the level left; conditions: at 8 µg/mL
# [24] = molecular target: T1, Lanosterol 14-alpha demethylase; assay: Inhibition of CYP51 in Candida albicans ATCC SC5314 assessed as ergosterol content at 0.03125 ug/ml by GS-MS analysis relative to total sterols (reference value: 98.7%); design: scale not given: the % may be the effect or the level left
# [25] = Metabolic stability in human plasma assessed as parent compound remaining at 60 mins; type: ADME, cell-free; conditions: read-out: Stability
# [26] = molecular target: T1, Lanosterol 14-alpha demethylase; assay: Inhibition of CYP51 in Candida albicans ATCC SC5314 assessed as lanosterol content at 8 ug/ml by GS-MS analysis relative to total sterols; design: scale not given: the % may be the effect or the level left; conditions: at 8 µg/mL
# [27] = molecular target: T1, Lanosterol 14-alpha demethylase; assay: Inhibition of CYP51 in Candida albicans ATCC SC5314 assessed as eburicol content at 0.03125 ug/ml by GS-MS analysis relative to total sterols (reference value: 0.4%); design: scale not given: the % may be the effect or the level left
# [28] = molecular target: T1, Lanosterol 14-alpha demethylase; assay: Inhibition of CYP51 in Candida albicans ATCC SC5314 assessed as ergosterol content at 2 ug/ml by GS-MS analysis relative to total sterols (reference value: 98.7%); design: scale not given: the % may be the effect or the level left; conditions: at 2 µg/mL
# T1 sequence (P10613 whole entry): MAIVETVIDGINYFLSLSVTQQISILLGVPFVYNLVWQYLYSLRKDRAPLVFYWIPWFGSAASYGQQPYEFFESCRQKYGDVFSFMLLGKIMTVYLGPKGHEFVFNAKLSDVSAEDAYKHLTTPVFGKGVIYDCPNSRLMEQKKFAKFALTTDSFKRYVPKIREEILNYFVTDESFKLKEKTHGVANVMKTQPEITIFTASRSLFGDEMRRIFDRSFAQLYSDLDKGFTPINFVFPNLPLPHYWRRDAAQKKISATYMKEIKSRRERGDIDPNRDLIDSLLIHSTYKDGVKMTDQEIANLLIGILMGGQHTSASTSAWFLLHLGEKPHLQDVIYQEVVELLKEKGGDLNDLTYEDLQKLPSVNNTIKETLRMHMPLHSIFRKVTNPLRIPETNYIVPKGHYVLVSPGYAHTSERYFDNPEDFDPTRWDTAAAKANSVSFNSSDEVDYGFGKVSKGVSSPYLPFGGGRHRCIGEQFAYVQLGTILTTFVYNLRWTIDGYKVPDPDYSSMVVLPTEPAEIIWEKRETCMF
compound,measurement,setting,value
CC(C)OC(=O)[C@H](Cn1ccnc1)NC(=O)c1nc(-c2ccccc2)cs1,MIC,Candida albicans [1],> 16 µg/mL
same,MIC,Cryptococcus neoformans,2 µg/mL
same,MIC,Candida albicans [2],> 16 µg/mL
same,MIC,Aspergillus fumigatus,> 16 µg/mL
same,MIC,Candida tropicalis,0.0625 µg/mL
Cc1cc(C(=O)N[C@@H](Cn2ccnc2)C(=O)OCC(C)C)nn1-c1ccccc1,MIC,Candida albicans [1],> 16 µg/mL
same,MIC,Cryptococcus neoformans,> 16 µg/mL
same,MIC,Candida albicans [2],> 16 µg/mL
same,MIC,Aspergillus fumigatus,> 16 µg/mL
same,MIC,Candida tropicalis,4 µg/mL
CC(C)COC(=O)[C@H](Cn1ccnc1)NC(=O)c1cc(-c2ccccc2)on1,MIC,Candida albicans [1],1 µg/mL
same,MIC,Cryptococcus neoformans,0.25 µg/mL
same,MIC,Candida albicans [2],0.0625 µg/mL
same,MIC,Aspergillus fumigatus,4 µg/mL
same,MIC,Candida tropicalis,0.0312 µg/mL
CC(C)OC(=O)[C@H](Cn1ccnc1)NC(=O)c1ccc(-c2ccccc2F)cc1,MIC,Candida albicans [1],0.25 µg/mL
same,MIC,Cryptococcus neoformans,1 µg/mL
same,MIC,Candida albicans [2],0.0625 µg/mL
same,MIC,Aspergillus fumigatus,> 16 µg/mL
same,MIC,Candida tropicalis,0.0625 µg/mL
Cc1ccc(-c2cc(C(=O)N[C@@H](Cn3ccnc3)C(=O)OC(C)C)no2)cc1,MIC,Candida albicans [1],0.5 µg/mL
same,MIC,Cryptococcus neoformans,2 µg/mL
same,MIC,Candida albicans [2],0.25 µg/mL
same,MIC,Aspergillus fumigatus,8 µg/mL
same,MIC,Candida tropicalis,0.0312 µg/mL
CC(C)OC(=O)[C@H](Cn1ccnc1)NC(=O)c1cc(-c2ccccc2F)on1,Activity,[3],45.6%
same,Activity,[4],4.9%
same,MIC,Candida albicans [1],0.25 µg/mL
same,inhibition (INH),[5],Dose-dependent effect
same,Activity,[6],4.3%
same,MIC,Candida albicans [7],1 µg/mL
same,Activity,[8],30.8%
same,Activity,[9],6.9%
same,inhibition (INH),[10],Dose-dependent effect
same,MIC,Candida albicans [11],1 µg/mL
same,Activity,[12],16.7%
same,remaining at 2 h,[13],91.8%
same,inhibition (INH),[14],Dose-dependent effect
same,Activity,[15],0.7%
same,Activity,[16],63.7%
same,Activity,[17],22%
same,MIC,Cryptococcus neoformans,0.5 µg/mL
same,Activity,[18],63.3%
same,Activity,[19],9.2%
same,Activity,[20],6.9%
same,Activity,[21],2.2%
same,MIC,Candida albicans [2],0.0625 µg/mL
same,Activity,[22],85.9%
same,MIC,Aspergillus fumigatus,4 µg/mL
same,Activity,[23],8.9%
same,Activity,[24],93.9%
same,remaining at 1 h,[25],95.3%
same,Activity,[26],26.7%
same,Activity,[27],1.7%
same,Activity,[28],5.4%
same,MIC,Candida tropicalis,0.0312 µg/mL
CC(C)OC(=O)[C@H](Cn1ccnc1)NC(=O)c1cc(-c2ccc(Br)cc2)on1,MIC,Candida albicans [1],0.25 µg/mL
same,MIC,Cryptococcus neoformans,2 µg/mL
same,MIC,Candida albicans [2],0.0625 µg/mL
same,MIC,Aspergillus fumigatus,> 16 µg/mL
same,MIC,Candida tropicalis,0.0312 µg/mL
